Active and inactive are the calls of the source. The rule behind the calls is not given here.
Columns and labels:
U-266 = assay: Induction of apoptosis in human U266 cells at 10 uM after 24 hrs; format: functional, cell-based
[1] = target: T1, Retinoblastoma-associated protein (Homo sapiens) (UniProt P06400); assay: Inhibition of retinoblastoma protein in human MCF7 cells assessed as reduction of CDK4 level at 2.5 to 40 uM after 24 hrs by immunoblotting; format: cell-based
T1 sequence (whole entry): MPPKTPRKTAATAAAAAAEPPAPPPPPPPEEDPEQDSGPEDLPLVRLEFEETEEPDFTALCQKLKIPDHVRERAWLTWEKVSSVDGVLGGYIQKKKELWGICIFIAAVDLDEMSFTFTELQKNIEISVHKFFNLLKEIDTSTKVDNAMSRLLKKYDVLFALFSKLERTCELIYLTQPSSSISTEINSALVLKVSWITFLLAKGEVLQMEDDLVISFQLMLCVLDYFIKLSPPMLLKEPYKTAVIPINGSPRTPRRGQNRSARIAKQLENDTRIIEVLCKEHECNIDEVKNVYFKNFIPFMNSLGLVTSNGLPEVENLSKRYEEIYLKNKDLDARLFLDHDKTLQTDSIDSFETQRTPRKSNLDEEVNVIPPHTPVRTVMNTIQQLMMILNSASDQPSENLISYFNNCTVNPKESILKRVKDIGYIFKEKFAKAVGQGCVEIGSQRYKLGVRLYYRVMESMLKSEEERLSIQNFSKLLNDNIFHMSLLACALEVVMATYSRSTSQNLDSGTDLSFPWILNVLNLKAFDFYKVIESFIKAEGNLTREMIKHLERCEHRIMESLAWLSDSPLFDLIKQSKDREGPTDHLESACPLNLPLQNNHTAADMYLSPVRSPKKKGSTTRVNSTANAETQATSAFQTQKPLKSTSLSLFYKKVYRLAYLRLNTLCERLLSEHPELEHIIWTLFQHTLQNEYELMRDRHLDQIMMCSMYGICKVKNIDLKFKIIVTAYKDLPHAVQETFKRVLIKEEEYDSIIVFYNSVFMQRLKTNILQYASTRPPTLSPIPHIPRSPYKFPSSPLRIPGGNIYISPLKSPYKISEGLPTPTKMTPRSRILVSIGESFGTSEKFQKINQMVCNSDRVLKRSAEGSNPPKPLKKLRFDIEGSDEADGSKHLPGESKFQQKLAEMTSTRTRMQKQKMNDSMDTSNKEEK
In short: (§1)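 Asynchronous, exponentially growing MCF-7 cells were exposed 24 h to a range of concentrations. Total lysates were made in Laemmli buffer, run on SDS-PAGE and blotted to nitrocellulose. Membranes were probed overnight at 4 °C with specific or phosphospecific antibodies (pRb S249/T252, S780, S795, S807/811), with tubulin as loading control and ECL detection.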

RPMI-8226 [2] = assay: Induction of apoptosis in human RPMI8226 cells assessed as cleaved fragmentation of caspase3 after 24 hrs by immunoblot analysis; format: functional, cell-based
In short: (§2)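 RPMI-8226 cells were treated continuously for 24 h, and total lysates were made in Laemmli buffer, run on SDS-PAGE and blotted to nitrocellulose. Loading was checked with Ponceau-S. Membranes were blocked in milk or BSA, probed overnight at 4 °C with antibodies to PARP, caspase-3 and Mcl-1, then peroxidase secondary (1:2000), with ECL detection.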

MCF7 [3] = assay: Cell cycle arrest in human MCF7 cells assessed as accumulation at sub-G1 phase after 24 hrs using propidium iodide and BrdU staining by flow cytometry; format: functional, cell-based
In short: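 Subconfluent MCF-7 cells were treated for 24 h at a range of concentrations. They were pulse-labelled with 10 μM BrdU for 30 min at 37 °C, then trypsinized and fixed in ice-cold 70% ethanol. DNA was denatured in 2 M HCl and neutralized with borate. Cells were stained with fluorescein anti-BrdU and with propidium iodide plus RNase A, then analysed by flow cytometry at 488 nm.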

[4] = target: T1, Retinoblastoma-associated protein (Homo sapiens); assay: Inhibition of retinoblastoma protein in human MCF7 cells assessed as reduction of CDK6 level at 2.5 to 40 uM after 24 hrs by immunoblotting; format: cell-based; in short: as §1
RPMI-8226 [5] = assay: Induction of apoptosis in human RPMI8226 cells assessed as down-regulation of Mcl-1 after 24 hrs by immunoblot analysis; format: functional, cell-based; in short: as §2
[6] = target: T1, Retinoblastoma-associated protein (Homo sapiens); assay: Inhibition of retinoblastoma protein phosphorylation at Ser249/Thr252, Ser807/811, Ser780, and Ser795 in human MCF7 cells after 24 hrs by immunoblotting; format: cell-based; in short: as §1
MCF7 [7] = assay: Cytotoxicity against human MCF7 cells after 72 hrs by fluoroskan ascent microplate reader analysis; format: functional, cell-based; settings: MCF7, 72 h
In short: (§3)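 Cells were grown in DMEM with 10% FCS and 4 mM glutamine at 37 °C under CO2, then plated at densities suited to each line. Compounds were added as 3-fold dilutions in triplicate for 72 h.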

[8] = target: CDK9/cyclin T1 (Homo sapiens) (UniProt O60563+P50750); assay: Inhibition of human recombinant CDK9/cyclin T1 at 10 uM; format: protein-complex assay
BT-474 = assay: Cytotoxicity against human BT474 cells after 72 hrs by fluoroskan ascent microplate reader analysis; format: functional, cell-based; settings: BT-474, 72 h; in short: as §3
MCF7 [9] = assay: Induction of apoptosis in human MCF7 cells at 10 uM after 24 hrs; format: functional, cell-based
HBL-100 = assay: Cytotoxicity against human HBL100 cells after 72 hrs by fluoroskan ascent microplate reader analysis; format: functional, cell-based; settings: HBL-100, 72 h; in short: as §3
[10] = target: Glycogen synthase kinase-3 beta (Homo sapiens) (UniProt P49841); assay: Inhibition of human recombinant GSK3B at 10 uM
MCF7 [11] = assay: Cell cycle arrest in human MCF7 cells assessed as accumulation at G1 phase after 24 hrs using propidium iodide and BrdU staining by flow cytometry; format: functional, cell-based
In short: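 Subconfluent cells treated 24 h at varying concentrations, pulsed with 10 μM BrdU for 30 min at 37 °C, then trypsinized, fixed in ice-cold 70% ethanol and DNA denatured in 2 M HCl. After staining with fluorescein anti-BrdU (1:50), propidium iodide (0.1 mg/mL) and RNase A (0.5 mg/mL), cells were read by flow cytometry with a 488 nm laser.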

K562 = assay: Cytotoxicity against human K562 cells after 72 hrs by fluoroskan ascent microplate reader analysis; format: functional, cell-based; settings: K562, 72 h; in short: as §3
RPMI-8226 [12] = assay: Cell cycle arrest in human RPMI8226 cells assessed as accumulation at sub-G1 phase after 24 hrs using propidium iodide and BrdU staining by flow cytometry; format: functional, cell-based
In short: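 Asynchronously growing RPMI-8226 multiple myeloma cells were exposed for 24 h. Cells were double-stained with propidium iodide and BrdU and analysed by flow cytometry for G1, S, G2/M and BrdU-positive fractions. The subG1 population was taken as indicative of apoptosis.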

[13] = target: Glycogen synthase kinase-3 alpha (Homo sapiens) (UniProt P49840); assay: Inhibition of human recombinant GSK3A at 10 uM
RPMI-8226 [14] = assay: Induction of apoptosis in human RPMI8226 cells assessed as induction of caspase3 activation at 20 uM after 24 hrs by immunoblot analysis; format: functional, cell-based
[15] = target: Casein kinase I isoform alpha (Homo sapiens) (UniProt P48729); assay: Inhibition of human recombinant CK1 at 10 uM
[16] = target: Dual specificity mitogen-activated protein kinase kinase 1 (Homo sapiens) (UniProt Q02750); assay: Inhibition of human recombinant MEK1 at 10 uM
Dual specificity mitogen-activated protein kinase kinase 1 (Homo sapiens), sequence (Q02750 whole entry): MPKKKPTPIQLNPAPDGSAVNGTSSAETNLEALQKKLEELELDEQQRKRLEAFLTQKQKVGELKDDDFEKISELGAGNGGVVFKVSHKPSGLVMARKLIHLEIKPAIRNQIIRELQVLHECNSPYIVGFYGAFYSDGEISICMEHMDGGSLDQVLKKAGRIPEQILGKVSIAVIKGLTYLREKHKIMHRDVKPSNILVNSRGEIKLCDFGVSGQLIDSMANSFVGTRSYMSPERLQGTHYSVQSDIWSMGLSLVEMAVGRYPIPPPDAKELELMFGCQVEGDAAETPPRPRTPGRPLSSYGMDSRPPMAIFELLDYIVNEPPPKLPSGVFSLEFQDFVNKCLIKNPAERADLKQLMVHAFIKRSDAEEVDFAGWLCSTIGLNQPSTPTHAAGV

Casein kinase I isoform alpha (Homo sapiens), sequence (P48729 2-337 limits assumed): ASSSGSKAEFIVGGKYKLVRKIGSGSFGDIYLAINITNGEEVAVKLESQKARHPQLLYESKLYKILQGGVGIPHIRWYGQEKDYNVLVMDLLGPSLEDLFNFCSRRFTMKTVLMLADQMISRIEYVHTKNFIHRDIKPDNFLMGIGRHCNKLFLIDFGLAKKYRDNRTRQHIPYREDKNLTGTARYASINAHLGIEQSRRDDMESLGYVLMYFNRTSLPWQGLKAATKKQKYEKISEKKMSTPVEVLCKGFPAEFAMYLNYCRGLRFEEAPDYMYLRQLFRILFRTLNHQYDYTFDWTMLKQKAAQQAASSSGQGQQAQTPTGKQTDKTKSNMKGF
Glycogen synthase kinase-3 beta (Homo sapiens), sequence (P49841 whole entry, looked up): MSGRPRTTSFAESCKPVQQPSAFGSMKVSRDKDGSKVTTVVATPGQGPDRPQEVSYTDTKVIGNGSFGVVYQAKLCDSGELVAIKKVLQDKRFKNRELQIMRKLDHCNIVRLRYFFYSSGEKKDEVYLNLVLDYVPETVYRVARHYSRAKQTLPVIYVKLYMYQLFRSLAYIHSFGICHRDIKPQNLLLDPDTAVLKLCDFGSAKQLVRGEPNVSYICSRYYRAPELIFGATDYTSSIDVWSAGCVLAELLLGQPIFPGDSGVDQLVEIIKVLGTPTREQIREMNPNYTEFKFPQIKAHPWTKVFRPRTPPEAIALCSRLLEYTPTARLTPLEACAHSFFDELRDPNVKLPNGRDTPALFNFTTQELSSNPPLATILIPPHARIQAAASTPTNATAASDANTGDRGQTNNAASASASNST
Glycogen synthase kinase-3 alpha (Homo sapiens), sequence (P49840 2-483 limits assumed): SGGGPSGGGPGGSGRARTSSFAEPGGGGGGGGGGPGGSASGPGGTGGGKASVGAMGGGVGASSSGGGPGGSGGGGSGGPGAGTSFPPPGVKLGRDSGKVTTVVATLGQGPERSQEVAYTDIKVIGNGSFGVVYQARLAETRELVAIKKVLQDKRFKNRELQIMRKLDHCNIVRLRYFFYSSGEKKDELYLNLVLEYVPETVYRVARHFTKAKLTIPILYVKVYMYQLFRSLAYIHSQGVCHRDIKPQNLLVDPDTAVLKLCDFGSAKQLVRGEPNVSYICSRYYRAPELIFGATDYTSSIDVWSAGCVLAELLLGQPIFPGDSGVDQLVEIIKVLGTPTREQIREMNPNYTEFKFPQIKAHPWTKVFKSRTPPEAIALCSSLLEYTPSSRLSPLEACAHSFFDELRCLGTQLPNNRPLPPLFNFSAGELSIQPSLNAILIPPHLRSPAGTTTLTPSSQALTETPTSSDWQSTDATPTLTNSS

inhibition [1]: Active | inhibition [4]: inactive | inhibition [6]: Dose-dependent effect | inhibition [8]: 90% | inhibition [10]: 54% | inhibition [13]: 32% | inhibition [15]: 7% | inhibition [16]: 58%
SMILES: CC[C@H](CO)Nc1nc(NCc2ccccc2)c2[nH]nc(C(C)C)c2n1
Activity (U-266): Active | Activity (RPMI-8226 [2]): Active | Activity (MCF7 [3]): Active | Activity (RPMI-8226 [5]): Active | IC50 (MCF7 [7]): 7.5 µM | IC50 (BT-474): 8.5 µM | Activity (MCF7 [9]): Active | IC50 (HBL-100): 11.3 µM | Activity (MCF7 [11]): inactive | IC50 (K562): 7.7 µM | Activity (RPMI-8226 [12]): Active | Activity (RPMI-8226 [14]): Active
